ChEMBL document CHEMBL1131121, “Inactivation of S-adenosyl-L-homocysteine hydrolase and antiviral activity with 5',5',6',6'-tetradehydro-6'-deoxy-6'-halohomoadenosine analogues (4'-haloacetylene analogues derived from adenosine)” (J Med Chem, 1998)
In brackets after ≈: the same amount, converted by molar mass.

Assays:
[1] = tested on: Vero; experiment: concentration required to inhibit Coxsackie virus B4-induced cytopathicity by 50% in Vero cells; type: functional, cell-based; conditions: Chlorocebus sabaeus
In short: (§1)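 Assay measured inhibition of virus-induced cytopathicity in confluent E6SM, HeLa or Vero monolayers. Cells were inoculated with 100 CCID50 of virus for 1 h adsorption, then unbound virus was removed. Cultures were incubated with serial compound concentrations (400, 200, 100 … µg/mL). Cytopathicity was scored once virus control cultures reached complete CPE, and the 50% effective concentration was derived.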

[2] = molecular target: T1, Adenosylhomocysteinase (Homo sapiens, UniProt P23526); experiment: NADH content of the enzyme (percentage of total coenzyme) from the compound; type: functional
In short: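 AdoHcy hydrolase (10 µM) in buffer A was incubated with 100 µM compound at 37 °C for 20 min. Conversion of enzyme-bound NAD⁺ to NADH was followed by UV absorbance at 340 nm and quantified against a standard curve. Values are given as % of total coenzyme.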
Target sequence in this assay (P23526 2-432 limits assumed): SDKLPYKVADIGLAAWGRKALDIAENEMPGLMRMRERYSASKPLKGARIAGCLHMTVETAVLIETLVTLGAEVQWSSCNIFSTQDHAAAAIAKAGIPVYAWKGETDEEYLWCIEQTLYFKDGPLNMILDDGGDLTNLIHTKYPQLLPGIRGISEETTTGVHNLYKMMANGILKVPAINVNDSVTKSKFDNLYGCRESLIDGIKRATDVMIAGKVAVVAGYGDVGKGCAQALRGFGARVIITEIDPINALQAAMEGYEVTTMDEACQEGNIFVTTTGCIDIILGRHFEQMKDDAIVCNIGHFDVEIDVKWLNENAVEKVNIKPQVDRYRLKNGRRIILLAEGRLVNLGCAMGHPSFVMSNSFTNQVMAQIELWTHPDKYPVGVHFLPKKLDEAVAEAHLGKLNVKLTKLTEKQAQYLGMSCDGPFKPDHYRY

[3] = molecular target: T1, Adenosylhomocysteinase; experiment: Inhibition of S-adenosyl-homocysteine hydrolase at 10 uM concentration was determined from enzyme activity remaining; values are per cent of control
Target sequence in this assay (P23526 2-432 limits assumed): as above

[4] = molecular target: T1, Adenosylhomocysteinase; experiment: (§2) Kinetic constant calculated from the pseudo-first-order rate constant(k app) for S-adenosyl-homocysteine hydrolase inactivation
In short: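 Recombinant human placental AdoHcy hydrolase (25 nM) preincubated with 0–100 µM inhibitor in buffer A (50 mM potassium phosphate, pH 7.2, 1 mM EDTA) at 37 °C for 0–5 min. Residual activity then measured in the synthetic direction (Ado 1 mM, Hcy 5 mM, 37 °C, 5 min; AdoHcy by reverse-phase HPLC). k_app taken from log remaining activity vs time; k2 and Ki from Kitz–Wilson analysis.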
Target sequence in this assay (P23526 whole entry): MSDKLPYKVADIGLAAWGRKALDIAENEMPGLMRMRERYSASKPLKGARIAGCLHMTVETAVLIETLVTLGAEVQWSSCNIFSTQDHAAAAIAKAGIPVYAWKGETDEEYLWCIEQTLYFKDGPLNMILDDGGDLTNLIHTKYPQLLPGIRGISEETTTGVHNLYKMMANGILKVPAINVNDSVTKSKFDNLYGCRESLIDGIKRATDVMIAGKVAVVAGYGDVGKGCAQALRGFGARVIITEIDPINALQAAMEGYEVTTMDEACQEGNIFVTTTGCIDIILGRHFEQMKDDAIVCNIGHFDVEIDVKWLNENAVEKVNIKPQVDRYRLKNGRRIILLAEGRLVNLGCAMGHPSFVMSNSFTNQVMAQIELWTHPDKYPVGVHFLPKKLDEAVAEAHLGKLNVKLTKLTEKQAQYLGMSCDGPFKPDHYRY

[5] = molecular target: T1, Adenosylhomocysteinase; experiment: Inhibition of S-adenosyl-homocysteine hydrolase at 1 uM concentration was determined from enzyme activity remaining; values are per cent of control
Target sequence in this assay (P23526 2-432 limits assumed): as the sequence (P23526 2-432 limits assumed) above

[6] = molecular target: T1, Adenosylhomocysteinase; experiment: (§3) Enzyme-mediated release of Adenine(Ade) from the compound; type: functional
In short: (§4)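 AdoHcy hydrolase (10 µM) was incubated with 100 µM compound in buffer A at 37 °C for 20 min. At each time point the reaction was stopped with 5 M HClO4 and adenine measured by HPLC. The peak identity was confirmed by co-injection with authentic adenine and by CI/NH3 mass spectrometry.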
Target sequence in this assay (P23526 2-432 limits assumed): as above

[7] = tested on: HeLa; experiment: concentration required to inhibit VSV-induced cytopathicity by 50% in HeLa cells; type: functional, cell-based; conditions: Homo sapiens; in short: as §1
[8] = tested on: HeLa; experiment: Minimum inhibitory concentration (MIC) required to elicit a microscopically visible alteration of cell morphology in HeLa cells; type: functional; conditions: Homo sapiens
[9] = tested on: Vero; experiment: concentration required to inhibit Sindbis virus -induced cytopathicity by 50% in Vero cells; type: functional, cell-based; conditions: Chlorocebus sabaeus; in short: as §1
[10] = tested on: E6SM; experiment: concentration required to inhibit HSV-1/TK (B2006) or VMW1837-induced cytopathicity by 50% in E6SM cells; type: functional, cell-based; conditions: Homo sapiens; in short: as §1
[11] = molecular target: T1, Adenosylhomocysteinase; experiment: Inhibition of S-adenosyl-homocysteine hydrolase at 0.1 uM concentration was determined from enzyme activity remaining; values are per cent of control
Target sequence in this assay (P23526 2-432 limits assumed): as above

[12] = tested on: E6SM; experiment: concentration required to inhibit HSV-2(G)-induced cytopathicity by 50% in E6SM cells; type: functional, cell-based; conditions: Homo sapiens; in short: as §1
[13] = tested on: HeLa; experiment: concentration required to inhibit Coxsackie virus B4-induced cytopathicity by 50% in HeLa cells; type: functional, cell-based; conditions: Homo sapiens; in short: as §1
[14] = tested on: E6SM; experiment: concentration required to inhibit VSV-induced cytopathicity by 50% in E6SM cells; type: functional, cell-based; conditions: Homo sapiens; in short: as §1
[15] = tested on: E6SM; experiment: concentration required to inhibit HSV-1(KOS)-induced cytopathicity by 50% in E6SM cells; type: functional, cell-based; conditions: Homo sapiens; in short: as §1
[16] = tested on: Vero; experiment: concentration required to inhibit Punta Toro virus-induced cytopathicity by 50% in Vero cells; type: functional, cell-based; conditions: Chlorocebus sabaeus; in short: as §1
[17] = molecular target: T1, Adenosylhomocysteinase; experiment: as §2; remark: listed apart in the source
In short: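 For time-dependent inactivation, enzyme (25 nM) was incubated with various inhibitor concentrations in buffer A at 37 °C for 0–5 min, then residual synthetic-direction activity was assayed by HPLC. k_app was taken from the log(remaining activity) versus time plot. k2 and Ki were derived from k_app and [I] by the Kitz–Wilson method.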
Target sequence in this assay (P23526 2-432 limits assumed): as above

[18] = tested on: E6SM; experiment: Minimum inhibitory concentration (MIC) required to elicit a microscopically visible alteration of cell morphology in E6SM cells; type: functional; conditions: Homo sapiens
[19] = tested on: E6SM; experiment: concentration required to inhibit vaccinia virus-induced cytopathicity by 50% in E6SM cells; type: functional, cell-based; conditions: Homo sapiens; in short: as §1
[20] = tested on: Vero; experiment: concentration required to inhibit reovirus-1-induced cytopathicity by 50% in Vero cells; type: functional, cell-based; conditions: Chlorocebus sabaeus; in short: as §1
[21] = tested on: HeLa; experiment: concentration required to inhibit RSV-induced cytopathicity by 50% in HeLa cells; type: functional, cell-based; conditions: Homo sapiens; in short: as §1
[22] = tested on: Vero; experiment: Minimum inhibitory concentration (MIC) required to elicit a microscopically visible alteration of cell morphology in Vero cells; type: functional; conditions: Chlorocebus sabaeus
[23] = molecular target: T1, Adenosylhomocysteinase; experiment: Effect on the S-adenosyl-homocysteine hydrolase activity; type: functional
In short: (§5)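 Recombinant human placental AdoHcy hydrolase was exposed to 100 µM inhibitor in buffer A (50 mM potassium phosphate, pH 7.2, 1 mM EDTA) at 37 °C for 20 min. Residual activity was measured in the synthetic direction with 1 mM Ado plus 5 mM Hcy for 5 min at 37 °C. The reaction was stopped with HClO4 and AdoHcy quantified by C18 reverse-phase HPLC.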

[24] = tested on: Vero; experiment: concentration required to inhibit parainfluenza-3 virus-induced cytopathicity by 50% in Vero cells; type: functional, cell-based; conditions: Chlorocebus sabaeus; in short: as §1
[25] = molecular target: T1, Adenosylhomocysteinase; experiment: Inhibition of S-adenosyl-homocysteine hydrolase at 100 uM concentration was determined from S-adenosylhomocysteine hydrolase activity remaining; conditions: values are per cent of control; in short: as §5
[26] = molecular target: T1, Adenosylhomocysteinase; experiment: Enzyme-mediated release of halide ions from the compound; type: functional
In short: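 Enzyme (10 µM) was incubated with 100 µM compound in buffer A at 37 °C for 20 min and the filtrate collected through a 3000 Mr cutoff device. Cl⁻ and Br⁻ were measured by anion-exchange HPLC with conductivity detection (1.5 mM p-hydroxybenzoic acid/2% methanol, pH 8.5). I⁻ was measured by C18 ion-pair HPLC at 260 nm. All ions were quantified against standard curves.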

[27] = tested on: Vero; experiment: concentration required to inhibit reovirus-1 induced cytopathicity by 50% in Vero cells; type: functional, cell-based; conditions: Chlorocebus sabaeus; in short: as §1
[28] = molecular target: T1, Adenosylhomocysteinase; experiment: as §3; in short: as §4
[29] = molecular target: T1, Adenosylhomocysteinase; experiment: Inhibition of S-adenosyl-homocysteine hydrolase at 01 uM concentration was determined from enzyme activity remaining
In short: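 Recombinant human placental AdoHcy hydrolase (25 nM) was preincubated with 0–100 µM inhibitor in buffer A (50 mM potassium phosphate, pH 7.2, 1 mM EDTA) at 37 °C for 20 min. Remaining activity was assayed as AdoHcy formed from 1 mM Ado and 5 mM Hcy (5 min, 37 °C), then HClO4 quench and C18 HPLC. Results are given as % activity remaining.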

[30] = molecular target: T1, Adenosylhomocysteinase; experiment: Inhibition of S-adenosyl-homocysteine hydrolase at 100 uM concentration was determined from enzyme activity remaining; conditions: values are per cent of control; in short: as §5
[31] = molecular target: T1, Adenosylhomocysteinase; experiment: Inhibition of S-adenosyl-homocysteine hydrolase at 100 uM concentration; in short: as §5

| Structure (SMILES) | EC50 [1] [µM] | Total coenzyme [2] [%] | residual activity [3] [%] | Ki [4] [µM] | EC50 [7] [µM] | MIC [8] [µM] | EC50 [9] [µM] | EC50 [10] [µM] | residual activity [11] [%] | EC50 [12] [µM] | EC50 [13] [µM] | EC50 [14] [µM] | EC50 [15] [µM] | EC50 [16] [µM] | k2 [17] [min⁻¹] | MIC [18] [µM] | EC50 [19] [µM] | EC50 [20] [µM] | MIC [22] [µM] | EC50 [24] [µM] | further results |
| --- | --- | --- | --- | --- | --- | --- | --- | --- | --- | --- | --- | --- | --- | --- | --- | --- | --- | --- | --- | --- | --- |
| Nc1ncnc2c1ncn2C1O[C@H](C#CBr)[C@@H](O)[C@H]1O (some centres not stated) | > 30 | 49 | 62.9 | 3.8 | 45 | > 300 | > 30 | > 120 | 91 | > 120 | > 300 | 6 | > 120 | > 30 | 0.49 | > 300 | 6 | 3 | > 120 | 6 | residual activity [5]: 73.2%; Release [6]: 28%; EC50 [21]: 210 µM; Activity [23]: 49%; residual activity [25]: 56%; Release [26]: 70% |
| NC1=NC(CCCO)N(CCCO)c2[nH]cnc21 (configuration not stated) | > 2000 |  |  |  | 400 | > 2000 | > 2000 |  |  |  | > 2000 |  |  | > 2000 |  |  |  |  | > 1600 | 1200 | EC50 [27]: 240 µM |
| Nc1ncnc2c1ncn2C1O[C@H](C#CCl)[C@@H](O)[C@H]1O (some centres not stated) | > 35 | 53 | 58.9 | 1.7 | > 140 | > 340 | > 35 | > 140 | 89.3 | > 140 | > 140 | 70 | > 140 | > 35 | 0.48 | > 340 | 140 | > 35 | > 140 | > 35 | Release [28]: 18%; inhibition [29]: 64%; residual activity [30]: 55%; EC50 [21]: > 140 µM; Activity [23]: 47%; Release [26]: 28% |
| Nc1ncnc2c1ncn2C1O[C@H](C#CI)[C@@H](O)[C@H]1O (some centres not stated) | > 104 | 96 | 8.8 | 1.1 | 260 | > 1040 | > 104 | > 10 | 80 | > 10 | > 260 | 0.08 | > 10 | > 104 | 0.095 | 26 (≈ 10.1 µg/mL) | 0.26 | > 0.78 | > 180 | 2.6 | residual activity [5]: 44.6%; Release [6]: 5.7%; inhibition [31]: < 2%; EC50 [21]: > 260 µM; Activity [23]: 1.4%; Release [26]: 0% |
| NC(=O)c1ncn([C@@H]2O[C@H](CO)[C@@H](O)[C@H]2O)n1 [RIBAVIRIN] | > 1600 |  |  |  | 192 | > 1600 | 64 | 128 |  | 960 | 320 | 192 | 960 | 64 |  | > 1600 | 192 | 64 | > 1600 | 64 |  |
